Assay results collected from several papers.
Compare with care: the assays were run in different laboratories.

Compound	test system	conditions	endpoint	result
COc1ccc([C@@H]2CN(C(=O)[C@@H](O)CO)C[C@@]2(C)[C@@H](C)O)cc1OC1CN(c2ccc(C)cn2)C1	human, plasma	oral, 1.5 mg, single dose, healthy volunteers	Vd/F	55.7 L
CCNCCCNC/C=C\CNCCCNCC	human, plasma	intravenous, 50 mg, patients, infusion	Vd	2.12 L/kg
Cc1cc(Nc2cc(N3CCN(C)CC3)nc(/C=C/c3ccccc3)n2)n[nH]1	human, plasma	oral, 60 mg/m², multiple doses, patients	Vd/F	699 L
C[C@@]1(c2cc(NC(=O)c3ccc(C#N)cn3)ccc2F)C=CSC(N)=N1	human, plasma	oral, 10 mg, single dose	Vd/F	210 L
CC(C)(C)c1ccc(O)c(CN(Cc2cc(C(C)(C)C)ccc2O)C2CCC(NC(N)=O)CC2)c1 (centres unmarked)	male C57BL/6 mouse, brain	oral, 10 mg/kg, single dose	Cmax	550 ng/g
CC(C)(Sc1ccncc1-c1ccc(C#N)c2ccccc12)C(=O)O	male human, plasma	oral, 20 mg, single dose, fasted, healthy volunteers	Vd/F	328 L
COc1cc(C(=O)NC2CCN(C)CC2)c(F)cc1Nc1ncc(C(F)(F)F)c(Oc2cccc3c2C(=O)N(C)C3)n1	human, plasma	oral, 25 mg, multiple doses, once daily, patients	Vd/F	520 L
CO[C@H]1CC[C@H](N2C(=O)CNc3ncc(-c4ccc(C(C)(C)O)nc4)nc32)CC1	human, plasma	oral, 45 mg, patients	Vd/F	186 L
